Measurements collected from several papers.
Protocols differ between the studies behind these lines.
Target: Serine/threonine-protein kinase pim-2 (PIM2, Homo sapiens, UniProt Q9P1W9)

assay | setting | quantity | result | SMILES
enzyme activity, inhibitor, radiometric | 1 µM | activity vs control | 88% | FC(F)(F)Oc1cccc(-c2cnc3ccc(-c4ccncc4)nn23)c1
enzyme activity, inhibitor | 10 µM | inhibition | -8% | CS(=O)(=O)Nc1cccc(-c2csc(NC(=O)CSc3nc4nccnc4c(=O)n3CCc3ccccc3)n2)c1
enzyme activity, inhibitor | 0.1 µM | inhibition | -5% | CC/C(=N\NC(=O)NCc1cccc(O)c1)c1ccc(O)c(C)c1O
cell-free assay | 0.5 µM | remaining signal | 48.6% | O=C1Nc2ccc(Cl)cc2C1=Cc1cc(Cl)c(O)c(Cl)c1
cell-free assay, competition with immobilised ligand | 1 µM | remaining binding | 0% | Cc1nccc(COC(=O)N2C[C@@H]3[C@@H](CNC(=O)c4ccc5[nH]nnc5c4)[C@@H]3C2)n1
enzyme activity, inhibitor | 1 µM | inhibition | -2% | COc1cc2ncnc(Nc3ccc(Oc4ccccc4)c(C)c3C)c2cc1OC
cell-free assay, competition with immobilised ligand | 0.1 µM | remaining binding | 88% | C[C@@H]1CN(c2cc(-c3n[nH]c4ccc(OC5(C)CC5)cc34)ncn2)C[C@H](C)O1
enzyme activity, inhibitor | 5 µM | remaining activity | 96.4% | O=C(Nc1cnn(-c2csc(C(=O)NC3COC3)c2)c1)Nc1ccccc1Cl
enzyme activity, inhibitor | 10 µM | remaining activity | 94% | Cn1c(=O)n(-c2ccc(C(C)(C)C#N)cc2)c2c3cc(-c4cnc5ccccc5c4)ccc3ncc21
enzyme activity, inhibitor | 1 µM | inhibition | < 10% | CCCS(=O)(=O)Nc1ccc(F)c(C(=O)c2c[nH]c3ncc(-c4ccc(Cl)cc4)cc23)c1F
cell-free assay | 0.5 µM | remaining signal | 97.2% | CCN(CC)CCNC(=O)c1c(C)[nH]c(/C=C2\C(=O)Nc3ccc(F)cc32)c1C
enzyme activity, inhibitor | 10 µM | remaining activity | 109% | CC(C)(C)C(=O)c1sc(NC2CCCCC2)nc1N
enzyme activity, inhibitor, radiometric | 1 µM | remaining activity | 98% | COc1cc(Nc2cnc(C#N)c(O[C@H](C)CN(C)C)n2)ncc1-c1cnn(C)c1
enzyme activity, inhibitor, radiometric | 1 µM | remaining activity | 81% | CC(C)(C)c1nc2c(s1)c1nc(N)ncc1c1ccc(NS(=O)(=O)c3c(F)cccc3F)c(F)c12
enzyme activity, inhibitor | 10 µM | remaining activity | 92% | FC(F)c1nc2ccccc2n1-c1nc(N2CCOCC2)nc(N2CCOCC2)n1
enzyme activity, inhibitor | 10 µM | remaining activity | 101% | CCCOc1ccc(OC)c(F)c1C(=O)c1ccc(C(=O)N[C@@H]2CNC[C@H]2NC(=O)c2ccc3[nH]ncc3c2)cc1

assay | setting | quantity | result | SMILES
cell-free assay, inhibitor | 20 µM | remaining signal | 100% | Nc1ncnc2occ(-c3ccc(NC(=O)Nc4cc(C(F)(F)F)ccc4F)cc3)c12
cell-free assay | 10 µM | remaining signal | 112% | Cc1ccc(NC(=O)c2ccc(C)c(C(F)(F)F)c2)cc1C#Cc1nn(C2CCC(O)CC2)c2ncnc(N)c12 (stereo not shown)
enzyme activity, inhibitor, radiometric | 1 µM | remaining activity | 100% | Cc1cnc(NC2CCOCC2)nc1-n1cnc(C(=O)NC(CN)c2cc(F)cc(Cl)c2)c1 (stereo not shown)
cell-free assay, competition with immobilised ligand | 1 µM | remaining binding | 88% | O=C1NC(c2ccccn2)Sc2ccccc21 (stereo not shown)
enzyme activity, inhibitor, FRET | 1 µM | inhibition | < 15% | CCOc1cc(-c2nncn2C)ccc1Nc1ncc2cc(C)nc(NCC(C)(C)C)c2n1
cell-free assay, competition with immobilised ligand | 1 µM | remaining binding | 100% | CO[C@@H](C)c1c(Nc2ccc([C@H](N(C)C(=O)C3CCS(=O)(=O)CC3)C(F)(F)F)cc2)cnc2cc(Cl)nn12
cell-free assay | 0.5 µM | remaining signal | 97.9% | C#Cc1cccc(Nc2ncnc3cc(OCCOC)c(OCCOC)cc23)c1
cell-free assay, competition with immobilised ligand | 1 µM | remaining binding | 100% | CC(=O)N1CCC(c2ccc(C(=O)NC(=N)N)cc2C(F)(F)F)CC1
enzyme activity, inhibitor | 1 µM | activity vs control | 74% | COc1cc(/C=C/C(=O)CC(=O)/C=C/c2ccc(O)c(OC)c2)ccc1O
cell-free assay, competition with immobilised ligand | 0.1 µM | remaining binding | 100% | CC(C)CC(=O)N1CCc2nc(-c3ccc(Br)cc3)nc(N(C)Cc3ccccc3)c2C1
cell-free assay | 0.5 µM | remaining signal | 118% | Cc1ccc(NC(=O)c2ccc(CN3CCN(C)CC3)cc2)cc1Nc1nc(-c2cccnc2)cs1
cell-free assay, competition with immobilised ligand | 1 µM | remaining binding | 84% | O=C1CCc2cc(Nc3cc(OC4CCOCC4)c([N+](=O)[O-])cc3Cl)ccc2N1
enzyme activity, inhibitor | 0.3 µM | inhibition | 6% | CNC(=O)c1cc(Oc2ccc(NC(=O)Nc3ccc(Cl)c(C(F)(F)F)c3)cc2)ccn1
binding, competition with immobilised ligand | 1 µM | remaining binding | 89% | Cc1nc(N2CC[C@@H](O)C2)ncc1-c1cc(C(F)(F)F)cc2[nH]ncc12
enzyme activity, inhibitor | 10 µM | remaining activity | 91% | Nc1nc(Nc2ccccc2)sc1C(=O)c1c(F)cccc1F
